Test results: ChEMBL document CHEMBL1157638, “Fluorescent epigenetic small molecule induces expression of the tumor suppressor ras-association domain family 1A and inhibits human prostate xenograft” (J Med Chem, 2010)
Activity calls are given as the source filed them. No cut-off for these calls is given here.

Key:
SR = assay: Growth inhibition of human SR cells assessed as cell growth at 100 nM relative to untreated control; format: functional; settings: read-out: Activity
COLO 205 [1] = assay: Growth inhibition of human COLO205 cells assessed as cell growth at 100 nM relative to untreated control; format: functional; settings: read-out: Activity
Summary of the method: (§1)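 Run externally at the National Cancer Institute as a 59-cell-line panel screen, with concentrations up to 100 μM. Growth was scored relative to control, where negative growth or total cell kill was possible. Data are in the Supporting Information.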

KM12 = assay: Growth inhibition of human KM12 cells assessed as cell growth at 100 nM relative to untreated control; format: functional; settings: read-out: Activity
SF-539 = assay: Growth inhibition of human SF539 cells assessed as cell growth at 100 nM relative to untreated control; format: functional; settings: read-out: Activity
OVCAR-8 = assay: Growth inhibition of human OVCAR8 cells assessed as cell growth at 100 nM relative to untreated control; format: functional; settings: read-out: Activity
NCI/ADR-RES = assay: Growth inhibition of human NCI/ADR-RES cells assessed as cell growth at 100 nM relative to untreated control; format: functional; settings: read-out: Activity
ACHN [2] = assay: Growth inhibition of human ACHN cells assessed as cell growth at 100 nM relative to untreated control; format: functional; settings: read-out: Activity
TK-10 [3] = assay: Growth inhibition of human TK10 cells assessed as cell growth at 100 nM relative to untreated control; format: functional; settings: read-out: Activity
K562 [4] = assay: Growth inhibition of human K562 cells assessed as cell growth at 1 uM relative to untreated control; format: functional; settings: read-out: Activity
NCI-H522 = assay: Growth inhibition of human NCI-H522 cells assessed as cell growth at 1 nM relative to untreated control; format: functional; settings: read-out: Activity
COLO 205 [5] = assay: Growth inhibition of human COLO205 cells assessed as cell growth at 1 nM relative to untreated control; format: functional; settings: read-out: Activity
Malme-3M [6] = assay: Growth inhibition of human MALME-3M cells assessed as cell growth at 1 nM relative to untreated control; format: functional; settings: read-out: Activity
MDA-MB-435 = assay: Growth inhibition of human MDA-MB-435 cells assessed as cell growth at 1 uM relative to untreated control; format: functional; settings: read-out: Activity
SK-MEL-28 [7] = assay: Growth inhibition of human SK-MEL-28 cells assessed as cell growth at 1 uM relative to untreated control; format: functional; settings: read-out: Activity
OVCAR-4 [8] = assay: Growth inhibition of human OVCAR4 cells assessed as cell growth at 1 uM relative to untreated control; format: functional; settings: read-out: Activity
ACHN [9] = assay: Growth inhibition of human ACHN cells assessed as cell growth at 1 nM relative to untreated control; format: functional; settings: read-out: Activity
UO-31 = assay: Growth inhibition of human UO31 cells assessed as cell growth at 1 nM relative to untreated control; format: functional; settings: read-out: Activity
T47D [10] = assay: Growth inhibition of human T47D cells assessed as cell growth at 1 nM relative to untreated control; format: functional; settings: read-out: Activity
MOLT-4 [11] = assay: Growth inhibition of human MOLT4 cells assessed as cell growth at 10 nM relative to untreated control; format: functional; settings: read-out: Activity
786-0 [12] = assay: Growth inhibition of human 786-0 cells assessed as cell growth at 1 uM relative to untreated control; format: functional; settings: read-out: Activity
[13] = Growth inhibition of human Hs 578T cells assessed as cell growth at 1 uM relative to untreated control; format: functional; settings: read-out: Activity
K562 [14] = assay: Growth inhibition of human K562 cells assessed as cell growth at 10 uM relative to untreated control; format: functional; settings: read-out: Activity
MOLT-4 [15] = assay: Growth inhibition of human MOLT4 cells assessed as cell growth at 10 uM relative to untreated control; format: functional; settings: read-out: Activity
EKVX = assay: Growth inhibition of human EKVX cells assessed as cell growth at 10 uM relative to untreated control; format: functional; settings: read-out: Activity; summary of the method: as §1
HOP-62 = assay: Growth inhibition of human HOP62 cells assessed as cell growth at 10 uM relative to untreated control; format: functional; settings: read-out: Activity; summary of the method: as §1
SNB-19 = assay: Growth inhibition of human SNB19 cells assessed as cell growth at 10 uM relative to untreated control; format: functional; settings: read-out: Activity
U-251 = assay: Growth inhibition of human U251 cells assessed as cell growth at 10 uM relative to untreated control; format: functional; settings: read-out: Activity
SK-MEL-5 = assay: Growth inhibition of human SK-MEL-5 cells assessed as cell growth at 10 uM relative to untreated control; format: functional; settings: read-out: Activity
OVCAR-3 [16] = assay: Growth inhibition of human OVCAR-3 cells assessed as cell growth at 10 uM relative to untreated control; format: functional; settings: read-out: Activity
SK-OV-3 [17] = assay: Growth inhibition of human SKOV3 cells assessed as cell growth at 10 uM relative to untreated control; format: functional; settings: read-out: Activity
786-0 [18] = assay: Growth inhibition of human 786-0 cells assessed as cell growth at 10 uM relative to untreated control; format: functional; settings: read-out: Activity
Malme-3M [19] = assay: Growth inhibition of human MALME-3M cells; format: functional
OVCAR-3 [20] = assay: Growth inhibition of human OVCAR-3 cells; format: functional; settings: read-out: LC50 (the source's name)
SK-OV-3 [21] = assay: Growth inhibition of human SKOV3 cells; format: functional
786-0 [22] = assay: Growth inhibition of human 786-0 cells; format: functional
PC-3 [23] = assay: Decrease in DNA synthesis in human PC3 cells at 5 uM after 24 hrs by BrdU incorporation assay; format: functional, cell-based
Summary of the method: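 PC-3 cells were seeded at 2 × 10⁴ cells/well and exposed to 5 μM compound or DMSO for 24 h. BrdU incorporation was read by chemiluminescent cell proliferation ELISA on a luminometer. Background without anti-BrdU-peroxidase was subtracted and values were normalized to untreated control. Values are mean ± SEM.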

PC-3 [24] = assay: Increase in RASSF1A gene expression in human PC3 cells at 5 uM after 3 days hrs by RT-PCR; format: functional, cell-based
Summary of the method: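 PC-3 cells incubated 3 days with compound, then RNA extracted with TRIzol. 500 ng total RNA reverse-transcribed with random hexamers. RASSF1A amplified with previously described primers and conditions. Products run on 1.5% agarose and stained with ethidium bromide. Bands quantified by densitometry against untreated cells, with RASSF1A re-expression from the reference alkaloid set to 100%.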

[25] = Growth inhibition of human […] cells assessed as cell growth at 1 nM relative to untreated control; format: functional; settings: read-out: Activity
T47D [26] = assay: Growth inhibition of human T47D cells; format: functional
SNB-75 = assay: Growth inhibition of human SNB75 cells assessed as cell growth at 10 nM relative to untreated control; format: functional; settings: read-out: Activity
SK-MEL-28 [27] = assay: Growth inhibition of human SK-MEL-28 cells assessed as cell growth at 10 nM relative to untreated control; format: functional; settings: read-out: Activity
OVCAR-4 [28] = assay: Growth inhibition of human OVCAR4 cells assessed as cell growth at 10 nM relative to untreated control; format: functional; settings: read-out: Activity
OVCAR-5 = assay: Growth inhibition of human OVCAR5 cells assessed as cell growth at 10 nM relative to untreated control; format: functional; settings: read-out: Activity
CAKI-1 = assay: Growth inhibition of human Caki1 cells assessed as cell growth at 10 nM relative to untreated control; format: functional; settings: read-out: Activity; summary of the method: as §1
TK-10 [29] = assay: Growth inhibition of human TK10 cells assessed as cell growth at 10 nM relative to untreated control; format: functional; settings: read-out: Activity
[30] = read-out: LC50 (the source's name)

COc1ccc2c(c1)[nH]c1c(C)c(OS(=O)(=O)c3cccc4c(N(C)C)cccc34)ccc12
growth at 0.1 µM (SR): 95% | growth at 0.1 µM (COLO 205 [1]): 95% | growth at 0.1 µM (KM12): 97% | growth at 0.1 µM (SF-539): 87% | growth at 0.1 µM (OVCAR-8): 101% | growth at 0.1 µM (NCI/ADR-RES): 93% | growth at 0.1 µM (ACHN [2]): 97% | growth at 0.1 µM (TK-10 [3]): 107% | growth at 1 µM (K562 [4]): 5% | growth at 0.001 µM (NCI-H522): 109% | growth at 0.001 µM (COLO 205 [5]): 104% | growth at 0.001 µM (Malme-3M [6]): 93% | growth at 1 µM (MDA-MB-435): -5% | growth at 1 µM (SK-MEL-28 [7]): 39% | growth at 1 µM (OVCAR-4 [8]): 44% | growth at 0.001 µM (ACHN [9]): 100% | growth at 0.001 µM (UO-31): 94% | growth at 0.001 µM (T47D [10]): 95% | growth at 0.01 µM (MOLT-4 [11]): 97% | growth at 1 µM (786-0 [12]): 30% | growth at 1 µM [13]: 20% | growth at 10 µM (K562 [14]): 5% | growth at 10 µM (MOLT-4 [15]): 7% | growth at 10 µM (EKVX): 16% | growth at 10 µM (HOP-62): 35% | growth at 10 µM (SNB-19): 27% | growth at 10 µM (U-251): 14% | growth at 10 µM (SK-MEL-5): -28% | growth at 10 µM (OVCAR-3 [16]): -9% | growth at 10 µM (SK-OV-3 [17]): 34% | growth at 10 µM (786-0 [18]): 6% | GI50 (Malme-3M [19]): 3.62 µM | TGI (Malme-3M [19]): > 100 µM | CC50 (Malme-3M [19]; [30]): > 100 µM | CC50 (OVCAR-3 [20]): > 100 µM | GI50 (SK-OV-3 [21]): 5.47 µM | TGI (SK-OV-3 [21]): > 100 µM | CC50 (SK-OV-3 [21]; [30]): > 100 µM | GI50 (786-0 [22]): 5.42 µM | TGI (786-0 [22]): > 100 µM | CC50 (786-0 [22]; [30]): > 100 µM | Activity (PC-3 [23]): Active | Activity (PC-3 [24]): Active | growth at 0.001 µM [25]: 99% | GI50 (T47D [26]): 3.06 µM | TGI (T47D [26]): > 100 µM | CC50 (T47D [26]; [30]): > 100 µM | growth at 0.01 µM (SNB-75): 118% | growth at 0.01 µM (SK-MEL-28 [27]): 87% | growth at 0.01 µM (OVCAR-4 [28]): 92% | growth at 0.01 µM (OVCAR-5): 106% | growth at 0.01 µM (CAKI-1): 86% | growth at 0.01 µM (TK-10 [29]): 94%
